These results are taken from ChEMBL document CHEMBL3045425, “Isolation and identification of precocenes and piperitone from essential oils as specific inhibitors of trichothecene production by Fusarium graminearum” (J Agric Food Chem, 2009).

The structures appear in SMILES notation. Activity calls are given as the source filed them. No cut-off for these calls is given here.

Series [1] concerns Fusarium graminearum. Kind of series: Effect on deoxynivalenol synthetic pathway intermediates accumulation in Fusarium graminearum at 1000 uM by TLC analysis. The format is functional, organism-based. The essentials: (§1)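 Pooled broth (5 × 10 mL) was split into filtrate and mycelia. Filtrate was extracted with ethyl acetate and mycelia with methanol. n-Hexane and ethyl acetate fractions were examined spectroscopically for intermediate signals such as trichodiene.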

Series [2] has as its system Fusarium graminearum. Put plainly: Downregulation of Tri10 gene expression in Fusarium graminearum at 300 to 1000 uM measured after 72 hr by quantitative-RT-PCR analysis. The format is functional, organism-based. In outline:
(§2)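 Spores (1 × 10^5/tube) grown in 5 mL SYEP medium with shaking at 300 rpm, 26.5 °C, for 72 h, with or without compound at 300 or 1000 µM. Mycelial total RNA was used for SYBR Green qRT-PCR on cDNA from 0.005 µg RNA: 95 °C 10 min, then 40 cycles of 95 °C 15 s / 60 °C 1 min. Normalised to β-tubulin mRNA; n = 3.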

For series [3], the system named is Fusarium graminearum. Kind of series: Downregulation of Tri6 gene expression in Fusarium graminearum at 300 to 1000 uM measured after 72 hr by quantitative-RT-PCR analysis. The format is functional, organism-based. The essentials:
as §2

The test system of series [4] is Fusarium graminearum. Kind of series: Downregulation of Tri5 gene expression in Fusarium graminearum at 300 to 1000 uM measured after 72 hr by quantitative-RT-PCR analysis. The format is functional, organism-based. The essentials: as §2
Series [5] concerns Fusarium graminearum. Kind of series: Downregulation of Tri4 gene expression in Fusarium graminearum at 300 to 1000 uM measured after 72 hr by quantitative-RT-PCR analysis. It counts as functional, organism-based. In outline:
as §2

Series [6] has as its system Fusarium graminearum. Put plainly: microbe, parasite or virus in culture. It counts as functional.
The subject of series [7] is Fusarium graminearum. Kind of series: microbe, parasite or virus in culture. It counts as functional. The source holds these as a separate data set.
The subject of series [8] is Fusarium graminearum. It counts as functional, organism-based.
In series [9] the test system is Fusarium graminearum. Kind of series: Growth inhibition of Fusarium graminearum assessed as mycelial weight at 26.5 degC after 7 days. The format is organism-based. The following applies: in vivo, 168 h. In outline:
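Methanolic sample added to 5 mL SYEP (sucrose 5%, yeast extract 0.1%, polypeptone 0.1%), final methanol 0.3%. Inoculated with 1 × 10^5 spores/tube and shaken at 300 rpm, 26.5 °C, for 7 days. Mycelia were collected on cheesecloth, washed with water, dried at 100 °C for 3 h and weighed.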

For series [10], the system named is Fusarium graminearum. Kind of series: microbe, parasite or virus in culture. The format is functional, organism-based. The conditions noted are these: 168 h.
Another series has as its system Fusarium culmorum. Kind of series: Inhibition of 3-acetyldeoxynivalenol production by Fusarium culmorum in liquid culture. It counts as functional, organism-based.
Series [11] deals with Fusarium graminearum. The format is functional, organism-based. This is another data set of the same source.
The subject of series [12] is Fusarium graminearum. Put plainly: Effect on deoxynivalenol synthetic pathway intermediates accumulation in Fusarium graminearum at 30 uM by TLC analysis. The format is functional, organism-based. In outline: as §1
Series [13] relates to Fusarium graminearum. Kind of series: Downregulation of Tri10 gene expression in Fusarium graminearum at 26.5 degC measured after 48 to 96 hr by quantitative-RT-PCR analysis. It counts as functional, organism-based. The essentials:
(§3)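 SYEP liquid medium (5 mL/tube) inoculated with 1 × 10^5 spores and shaken at 300 rpm, 26.5 °C, with or without compound at 3 or 30 µM, for 48, 96 or 144 h. Total RNA was taken from the mycelia. SYBR Green real-time RT-PCR was run on cDNA from 0.005 µg RNA: 95 °C 10 min, then 40 cycles of 95 °C 15 s / 60 °C 1 min. β-tubulin mRNA was the reference; n = 3.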

For series [14], the system named is Fusarium graminearum. Kind of series: Downregulation of Tri6 gene expression in Fusarium graminearum at 26.5 degC measured after 48 to 96 hr by quantitative-RT-PCR analysis. The format is functional, organism-based. In outline:
as §3

Series [15] deals with Fusarium graminearum. Put plainly: Downregulation of Tri5 gene expression in Fusarium graminearum at 3 to 30 uM at 26.5 degC measured after 48 to 144 hr by quantitative-RT-PCR analysis. It counts as functional, organism-based. In outline:
as §3

Series [16] relates to Fusarium graminearum. Kind of series: Downregulation of Tri4 gene expression in Fusarium graminearum at 3 to 30 uM at 26.5 degC measured after 48 to 144 hr by quantitative-RT-PCR analysis. It counts as functional, organism-based. The essentials: as §3

The inhibition is the change of the read-out against control, counted positive when it falls.

`CC1=CC(=O)[C@@H](C(C)C)CC1` [(-)-PIPERITONE]: the result with Fusarium graminearum [1] was inactive. Besides, the inhibition entry in the series with Fusarium graminearum [2], with Fusarium graminearum [3], in the series on Fusarium graminearum [4] and in the series on Fusarium graminearum [5] was “Active” in each case. Also, 152 ppm produced 25% inhibition with Fusarium graminearum [6]. This compound showed an inhibition at 5.7 ppm in the series on Fusarium graminearum [7] of 20%. For the same compound, the figures for the IC50 in the series on Fusarium graminearum [8] and in the series with Fusarium graminearum [10] were 61.2 ppm and 306 µM, respectively. Besides, the Activity result with Fusarium graminearum [9] is recorded as “Non-toxic”.

In turn, `CC(=O)c1cccc2oc(=O)[nH]c12` [4-ACETYL-2-BENZOXAZOLINONE] yielded an IC50 in the series with Fusarium culmorum of 4 µM.

`COc1cc2c(cc1OC)OC(C)(C)C=C2` [PROCOCENE II]: the IC50 in the series with Fusarium graminearum [11] turned out to be 2 ppm; in the series with Fusarium graminearum [8], 0.36 ppm; in the series on Fusarium graminearum [10], 1.2 µM. For the same compound, the outcome with Fusarium graminearum [12] was inactive. For the same compound, the inhibition result with Fusarium graminearum [13] and in the series with Fusarium graminearum [14] was “Dose-dependent effect” throughout. Moreover, the inhibition entry in the series on Fusarium graminearum [15] and in the series with Fusarium graminearum [16] was “Active” throughout. For the same compound, the Activity result in the series with Fusarium graminearum [9] is recorded as “Non-toxic”.

With `COc1ccc2c(c1)OC(C)(C)C=C2` [PROCOCENE I], the inhibition at 152 ppm with Fusarium graminearum [6] amounted to 25%. For the same compound, testing at 5.7 ppm in the series with Fusarium graminearum [7] gave an inhibition of 20%. Further, the IC50 with Fusarium graminearum [8] is 1.3 ppm; in the series with Fusarium graminearum [10], 16.6 µM.
